# Measured values as given in ChEMBL document CHEMBL1773046, “Isoprenylated flavonoids and adipogenesis-promoting constituents from Morus nigra” (2011).
# Calls of active or inactive are those of the source. The rule behind the calls is not given here.
# Columns and labels:
# 3T3-L1 [1] = test: Induction of mouse 3T3L1 cell differentiation assessed as increase in accumulation of intracellular lipid droplet at 25 uM by Oil red O staining; type: functional, cell-based
# Summary of the method: (§1)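 Following 8-day differentiation with compound applied from induction (insulin/dexamethasone/IBMX, then insulin maintenance), intracellular lipid droplets visualized by Oil Red O staining and photographed.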
# 3T3-L1 [2] = test: Induction of adipogenesis in mouse 3T3L1 cells assessed as increase in triglyceride level at 12.5 uM after 8 days relative to control; type: functional
# Summary of the method: (§2)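 Differentiation protocol: confluent 3T3-L1 cells held 2 days, then induced with insulin (2 μg/mL), dexamethasone (1 μM) and IBMX (0.125 mM) in 10% FBS/DMEM, then maintained with insulin. Compound present from induction for 8 days. Cellular triglyceride quantified with an enzymatic kit and compared with untreated control.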
# 3T3-L1 [3] = test: Induction of GLUT4 gene expression in mouse 3T3L1 cells assessed as increase in GLUT4 protein level at 6.25 uM by Western blot analysis; type: functional, cell-based
# Summary of the method: (§3)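 3T3-L1 cells grown in DMEM/10% NCS at 37 °C, 5% CO2. Two days post-confluence, differentiation induced with 2 μg/mL insulin, 1 μM dexamethasone and 0.125 mM IBMX in 10% FBS/DMEM, then kept in 10% FBS/DMEM plus 2 μg/mL insulin. Compound added at induction and left 8 days. Cells then harvested for target protein (RIPA lysate, immunoblot) or mRNA (TRIzol RNA, RT-qPCR).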
# 3T3-L1 [4] = test: Induction of aP2 gene expression in mouse 3T3L1 cells assessed as increase in mRNA level at 10 uM by qRT-PCR analysis; type: functional, cell-based; summary of the method: as §3
# 3T3-L1 [5] = test: Induction of adipogenesis in mouse 3T3L1 cells assessed as increase in triglyceride level at 50 uM after 8 days relative to control; type: functional; summary of the method: as §2
# 3T3-L1 [6] = test: Induction of GLUT4 gene expression in mouse 3T3L1 cells assessed as increase in mRNA level at 10 uM by qRT-PCR analysis; type: functional, cell-based; summary of the method: as §3
# 3T3-L1 [7] = test: Induction of GLUT4 gene expression in mouse 3T3L1 cells assessed as increase in GLUT4 protein level at 12.5 uM by Western blot analysis; type: functional, cell-based; summary of the method: as §3
# 3T3-L1 [8] = test: Induction of aP2 gene expression in mouse 3T3L1 cells assessed as increase in aP2 protein level at 6.25 uM by Western blot analysis; type: functional, cell-based; summary of the method: as §3
# 3T3-L1 [9] = test: Induction of adipogenesis in mouse 3T3L1 cells assessed as increase in triglyceride level at 25 uM after 8 days relative to control; type: functional; summary of the method: as §2
# 3T3-L1 [10] = test: Induction of aP2 gene expression in mouse 3T3L1 cells assessed as increase in aP2 protein level at 12.5 uM by Western blot analysis; type: functional, cell-based; summary of the method: as §3
# 3T3-L1 [11] = test: Induction of adipogenesis in mouse 3T3L1 cells assessed as increase in triglyceride level at 1 uM after 8 days relative to control; type: functional; summary of the method: as §2
# 3T3-L1 [12] = test: Induction of mouse 3T3L1 cell differentiation assessed as increase in accumulation of intracellular lipid droplet at 1 uM by Oil red O staining; type: functional, cell-based; summary of the method: as §1
structure (smiles),measurement,setting,value
C=C(C)C(O)CC/C(C)=C/CC/C(C)=C/C[C@@]12Oc3cc(O)cc(O)c3C(=O)[C@]1(O)Oc1cc(O)ccc12 (stereo partly specified),Activity,3T3-L1 [1],inactive
C=C(C)[C@@H]1Cc2c(cc(O)c3c2O[C@]2(CC=C(C)C)c4ccc(O)cc4O[C@]2(O)C3=O)O1,Activity,3T3-L1 [1],inactive
C=C(C)[C@H]1Cc2c(cc(O)c3c2O[C@]2(CC=C(C)C)c4ccc(O)cc4O[C@]2(O)C3=O)O1,Activity,3T3-L1 [1],inactive
CC(C)=CCC/C(C)=C/CC/C(C)=C/C[C@@]12Oc3cc(O)cc(O)c3C(=O)[C@]1(O)Oc1cc(O)ccc12,Activity,3T3-L1 [1],inactive
CC(C)=CC[C@]12Oc3cc4c(c(O)c3C(=O)[C@@]1(O)Oc1cc(O)ccc12)C[C@@H](C(C)(C)O)O4,Activity,3T3-L1 [1],inactive
CC(C)=CC[C@]12Oc3cc4c(c(O)c3C(=O)[C@@]1(O)Oc1cc(O)ccc12)C[C@@H](O)C(C)(C)O4,Activity,3T3-L1 [1],inactive
CC(C)=CC[C@]12Oc3cc4c(c(O)c3C(=O)[C@@]1(O)Oc1cc(O)ccc12)C[C@H](C(C)(C)O)O4,Activity,3T3-L1 [1],inactive
CC(C)=CC[C@]12Oc3cc4c(c(O)c3C(=O)[C@@]1(O)Oc1cc(O)ccc12)C[C@H](O)C(C)(C)O4,Activity,3T3-L1 [1],inactive
CC(C)=CCc1c(O)cc2oc(-c3ccc(O)cc3O)c(CC=C(C)C)c(=O)c2c1O,Activity,3T3-L1 [1],inactive
CC(C)=CCc1c(-c2ccc(O)cc2O)oc2c3c(cc(O)c2c1=O)O[C@H](C)C3(C)C [NIGRASIN H],Activity,3T3-L1 [2],102.16%
same,Activity,3T3-L1 [3],Active
same,Activity,3T3-L1 [4],Active
same,Activity,3T3-L1 [1],Active
same,Activity,3T3-L1 [5],203.39%
same,Activity,3T3-L1 [6],Active
same,Activity,3T3-L1 [7],Active
same,Activity,3T3-L1 [8],Active
same,Activity,3T3-L1 [9],143.94%
same,Activity,3T3-L1 [10],Active
C=CC(C)(C)c1c(O)cc(O)c2c(=O)c(CC=C(C)C)c(-c3ccc(O)cc3O)oc12 [NIGRASIN I],Activity,3T3-L1 [2],179.84%
same,Activity,3T3-L1 [3],Active
same,Activity,3T3-L1 [4],Active
same,Activity,3T3-L1 [1],Active
same,Activity,3T3-L1 [5],250.63%
same,Activity,3T3-L1 [6],Active
same,Activity,3T3-L1 [7],Active
same,Activity,3T3-L1 [8],Active
same,Activity,3T3-L1 [9],317.18%
same,Activity,3T3-L1 [10],Active
CN(CCOc1ccc(CC2SC(=O)NC2=O)cc1)c1ccccn1 (stereo unspecified) [ROSIGLITAZONE],Activity,3T3-L1 [11],450.32%
same,Activity,3T3-L1 [12],Active
